Assay [1] addresses Human immunodeficiency virus type 1 reverse transcriptase (Human immunodeficiency virus 1, UniProt Q72547). Briefly: Inhibition of human immunodeficiency virus-1 reverse transcriptase associated RNase H activity using 18-nucleotide 3,-fluorescein-labeled RNA substrate by fluorescence resonance energy transfer assay. The gist of the method:
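Inhibition of HIV RT-associated RNase H activity was measured by a previously described method, with β-thujaplicinol as positive control and IC50 as the readout.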

The subject of assay [2] is Human immunodeficiency virus 1. The assay is described as follows: Antiviral activity against HIV1 infected in human H9 cells assessed as protection against virus-induced cytopathic effect by tetrazolium reduction based colorimetric technique. The format is functional, organism-based. Put shortly:
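HIV cytopathicity assay run by a previously reported protocol. Compounds tested at up to 50 μM, with dideoxycytidine as positive control.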

The subject of assay [3] is CEM-SS. The assay is described as follows: Cytotoxicity against human CEM-SS cells assessed as cell growth inhibition. In kind it is cell-based. Put shortly: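 CEM-SS cells were exposed to compounds at concentrations up to 50 μM, and cytotoxicity was scored as cell growth inhibition.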

The term IC50 denotes the point on the concentration scale where inhibition reaches its midpoint. One may read the EC50 as the midpoint of the concentration-response curve.

Regarding `CC(C)c1ccc(O)c(=O)c(O)c1` [BETA-THUJAPLICINOL], the IC50 came out at 0.26 µM in assay [1] and 2.3 µM in assay [3]. The EC50 entry in assay [2] (h9) is reported as “Not Active”.
As for `Nc1ccn([C@H]2CC[C@@H](CO)O2)c(=O)n1` [ZALCITABINE], the EC50 in assay [2] (Human immunodeficiency virus 1, H9, read-out: EC50) came to 0.079 µM. Also, in assay [3], the IC50 worked out at 61 µM.
On to `C=C(C)[C@@H]1CCc2cc(O[C@@H]3O[C@H](COC(=O)CC(C)(O)CC(=O)O)[C@@H](O)[C@H](O)[C@H]3O)c(=O)cc(C)c2C1` (stereo partly specified), for which the IC50 in assay [1] was 34 µM; in assay [3], above 50 µM. In addition, the EC50 result in assay [2] (h9) is “Not Active”.
For `Cc1cc(=O)c(O[C@@H]2O[C@H](COC(=O)CC(C)(O)CC(=O)O)[C@@H](O)[C@H](O)[C@H]2O)cc2c1C[C@H](C(C)(C)O)CC2` (stereo partly specified), in that order: above 50 µM, above 50 µM and “Not Active”.

The record behind these values is ChEMBL document CHEMBL3425428, “Sesquiterpenoid tropolone glycosides from Liriosma ovata” (J Nat Prod, 2015).
